The source made the active and inactive calls. The calls are words filed in the database; no cut-off is given here.
Tests used:
RAW264.7 [1] = test: Inhibition of LPS-stimulated COX2 expression in mouse RAW264.7 cells by Western blot; format: functional, cell-based
Summary of the method: (§1)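 Cells were RAW 264.7 at 1.5 × 10⁶ cells/mL, 18 h with LPS 1 µg/mL and compound at 1 or 10 µM; dexamethasone as reference. Lysis in HEPES pH 8.0 buffer with protease/phosphatase inhibitors, spin 10,000g 15 min 4 °C. COX-2 taken from total fraction, mPGES-1 from microsomal fraction. 50 µg protein per lane on SDS–15% PAGE, PVDF, polyclonal antibodies (COX-2 1/1000, mPGES-1 1/200). β-actin loading control. Bands expressed relative to LPS control. Two experiments.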

RAW264.7 [2] = test: Inhibition of LPS-stimulated PGE2 production in mouse RAW264.7 cells at 10 uM after 20 hrs by radioimmunoassay; format: functional; settings: RAW264.7, 20 h
Summary of the method: (§2)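 Murine RAW 264.7 macrophages, 1.5 × 10⁶ cells/mL, given 1 µg/mL E. coli 0111:B4 LPS at 37 °C for 20 h with compound in ethanol (vehicle ethanol 1%). Supernatant PGE₂ measured by radioimmunoassay. Mean ± SEM, n = 6. IC₅₀ from at least four significant concentrations. ANOVA then Dunnett's t-test.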

Apis mellifera = test: Inhibition of bee venom group 3 sPLA2 at 10 uM
Summary of the method: (§3)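 Radiometric sPLA2 assay with membranes of E. coli CECT 101 labelled by growth with [3H]oleic acid, then autoclaved. Enzyme in Tris–HCl, 1 mM CaCl2, pH 7.5, preincubated 5 min at 37 °C with compound in ethanol (vehicle 1%), then 15 min with the labelled membranes. Released radioactivity counted. Percent inhibition versus vehicle control, mean ± SEM, n = 6.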

RAW264.7 [3] = test: Inhibition of LPS-stimulated PGE2 production in mouse RAW264.7 cells after 20 hrs by radioimmunoassay; format: functional, cell-based; settings: RAW264.7, 20 h; summary of the method: as §2
RAW264.7 [4] = test: Cytotoxicity against mouse RAW264.7 cells at 10 uM after 20 hrs by MTT assay; format: cell-based; settings: raw264.7, 20 h
Summary of the method: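 RAW 264.7 macrophages (1.5 × 10⁶ cells/mL) co-incubated with 1 µg/mL E. coli 0111:B4 LPS at 37 °C for 20 h, compound added in ethanol (ethanol alone as control). Viability read by mitochondrial reduction of MTT to formazan.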

Naja naja = test: Inhibition of Naja naja venom group 1A sPLA2 at 10 uM; summary of the method: as §3
RAW264.7 [5] = test: Inhibition of LPS-stimulated microsomal prostaglandin E synthase 1 expression in mouse RAW264.7 cells by Western blot; format: functional, cell-based; summary of the method: as §1
[6] = biological target: T1, Phospholipase A2, membrane associated (Homo sapiens) (UniProt P14555); test: Inhibition of human synovial recombinant group 2A sPLA2 at 10 uM
T1 sequence (whole entry): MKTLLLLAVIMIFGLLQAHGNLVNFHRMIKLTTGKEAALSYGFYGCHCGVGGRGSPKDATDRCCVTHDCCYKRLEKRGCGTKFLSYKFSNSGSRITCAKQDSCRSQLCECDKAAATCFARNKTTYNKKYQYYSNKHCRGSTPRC
Summary of the method: (§4)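 Compound tested at 10 µM in ethanol (vehicle 1%). Enzyme preincubated 5 min at 37 °C in Tris–HCl, 1 mM CaCl₂, pH 7.5, then incubated 15 min with [³H]oleate-labelled, autoclaved E. coli CECT 101 membranes. Released radioactivity counted. Percent inhibition versus vehicle control, mean ± SEM, n = 6. Enzymes: human recombinant synovial group IIA; porcine pancreatic group IB.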

Sus scrofa = organism: Sus scrofa; test: Inhibition of pig pancreas group 1B sPLA2 at 10 uM; summary of the method: as §4
RAW264.7 [7] = test: Inhibition of LPS-stimulated microsomal prostaglandin E synthase 1 expression at 10 uM in mouse RAW264.7 cells by Western blot; format: functional, cell-based; summary of the method: as §1
RAW264.7 [8] = test: Inhibition of LPS-stimulated COX2 expression in mouse RAW264.7 cells at 10 uM by Western blot; format: functional, cell-based; summary of the method: as §1

Row | Compound | Activity (RAW264.7 [1]) | inhibition at 10 µM (RAW264.7 [2]) [%] | inhibition (Apis mellifera) [%] | IC50 (RAW264.7 [3]) [nM] | Cytotoxicity (RAW264.7 [4]) [%] | inhibition (Naja naja) [%] | Activity (RAW264.7 [5]) | inhibition [6] [%] | inhibition (Sus scrofa) [%] | Activity (RAW264.7 [7]) | Activity (RAW264.7 [8])
1 | CCCCc1ccc(-c2ccc(C3=C(Br)C(=O)OC3O)cc2)cc1 (stereo not drawn) | inactive | 62.2 | 3.5 | 2240 | 5.5 | 0 | Dose-dependent effect | 0 | 0 | – | –
2 | O=C1OC(O)C(c2cccc(-c3csc4ccccc34)c2)=C1c1cccc(-c2csc3ccccc23)c1 (stereo not drawn) | inactive | 69.2 | 4 | 3230 | 4.1 | 3.6 | Dose-dependent effect | 2.4 | 8.3 | – | –
3 | CCc1c(CC(N)=O)c2cc(OCCCP(=O)(O)O)ccc2n1Cc1ccccc1 | – | – | 2.4 | – | – | 7.9 | – | 96.3 | 36.9 | – | –
4 | CCCCc1ccc(C2=C(c3ccc(-c4ccc(CCCC)cc4)cc3)C(O)OC2=O)cc1 (stereo not drawn) | inactive | 58.7 | 2.8 | 4590 | 0 | 2.6 | Dose-dependent effect | 4.4 | 0 | – | –
5 | O=C1OC(O)C(c2cccc(-c3csc4ccccc34)c2)=C1Br (stereo not drawn) | – | 33.6 | 13.9 | – | 0 | 11.7 | – | 30 | 28.6 | – | –
6 | O=C1OC(O)C(c2cccc(-c3ccc4ccccc4c3)c2)=C1c1ccc2ccccc2c1 (stereo not drawn) | inactive | 79.6 | 2.8 | 840 | 8.6 | 2 | Dose-dependent effect | 14.8 | 0 | – | –
7 | O=C1OC(O)C(c2csc3ccccc23)=C1Br (stereo not drawn) | – | 72.2 | – | 1800 | 0 | – | – | – | – | – | –
8 | O=C1OC(O)C(c2cccc(-c3ccc(Oc4ccccc4)cc3)c2)=C1c1cccc(-c2ccc(Oc3ccccc3)cc2)c1 (stereo not drawn) | – | 22.2 | 6 | – | 0 | 16.6 | – | 10.6 | 10.2 | – | –
9 | O=C1OC(O)C(c2cccc(-c3ccc4ccccc4c3)c2)=C1Br (stereo not drawn) | – | 66.8 | 0 | – | 18.6 | 0 | – | 0 | 0 | – | –
10 | C[C@@H]1C[C@H]2[C@@H]3CCC4=CC(=O)C=C[C@]4(C)[C@@]3(F)[C@@H](O)C[C@]2(C)[C@@]1(O)C(=O)CO | – | – | – | – | – | – | – | – | – | Active | Active
11 | O=C1OC(O)C(c2cccc(-c3ccc(Oc4ccccc4)cc3)c2)=C1Br (stereo not drawn) | – | 51 | 5.3 | – | 0 | 5.8 | – | 2.4 | 0 | – | –
12 | O=C1OC(O)C(c2ccc(-c3ccc(-c4ccccc4)cc3)cc2)=C1Br (stereo not drawn) | inactive | 73.1 | 0 | 3610 | 1.2 | 0 | Dose-dependent effect | 12.1 | 0 | – | –

Reference: ChEMBL document CHEMBL1144230, “Development of a second generation of inhibitors of microsomal prostaglandin E synthase 1 expression bearing the gamma-hydroxybutenolide scaffold” (Bioorg Med Chem, 2008)
